Reference: the EternaBench riboswitch data

Tested on: MS2 coat protein
Assay: apparent Kd, MS2 coat protein; higher = weaker binding; RNA-MaP array; FMN 200 µM where present
In short: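 Designs on Illumina sequencing-chip clusters, transcribed by stalled E. coli RNA polymerase, were exposed to SNAP-549-labelled MS2 coat protein in doubling steps from 0.7 or 1.5 nM up to 3 µM, without and then with constant ligand. The buffer held 100 mM Tris-HCl pH 7.5, 80 mM KCl, 4 mM MgCl2, BSA, DTT, yeast tRNA and Tween-20. Apparent Kd values are medians of filtered per-cluster binding-curve fits to green signal normalised to red-channel RNA signal and control-cluster median Fmax.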

[1] = designed as: OFF switch for flavin mononucleotide, no ligand
[2] = ligand present: flavin mononucleotide, designed as: OFF switch for flavin mononucleotide
[3] = designed as: ON switch for flavin mononucleotide, no ligand
[4] = ligand present: flavin mononucleotide, designed as: ON switch for flavin mononucleotide

Sequence | apparent Kd [1] | apparent Kd [2] | apparent Kd [3] | apparent Kd [4]
GAAUAAUUGAUCCUUUUUUAUUACAUGAGGAUCACCCAUGUGCAGGAUAUCGAUUAUUAUAGUUUCGAGAAGGGCAAGAACUAU | 27.5 nM | 128 nM | – | –
GCAGCGUAUGUAGGAUAUCGGUCAGUUUCUGAUCGAGAAGGACAUGAGGAUCACCCAUGUAAAUUACCGACUCUGUCGGGCUGC | 6.64 nM | 8.6 nM | – | –
GGAUAGGACAGAGGAUAUACGUGCUCGAGAUACUAGCAAAAUUUCCUCACAUGAGGAUCACCCAUGUAGAAGGCUGUCCUAUCG | 28.7 nM | 255 nM | – | –
UGAGCCUCGUGAGGAUAUACAUGAGGAUCACCCAUGUAAAUGAAAGAUAGCUCGAAACGAGCAAAGUAGAAGGCACGAGGCUCA | 17.1 nM | 27.1 nM | – | –
GGGCCCGAGGUGAGGAUAUUGUGCAUGGCGAGUGACAAGAAGGUACAUGAGGAUCACCCAUGUGAUACCGACCU | 451 nM | 371 nM | – | –
UACCCACAUGGGUAGUGGCAGCGUGAGGAUAUGGGUUGGAUACAUGAGGAUCACCCAUGUUCCUCCUAGAAGGCACUUGUAACC | – | – | 138 nM | 24.8 nM
AAAUUUAACGAAGGAUAUGCUGACAUGAGGAUCACCCAUGUGUGCCUUGUGUUGCUGAUUAGGUUGCAGAAGGUCGUAUACAUA | 330 nM | 1230 nM | – | –
CCAUGUUAGCAGGAUAUGCAAUUAUUCUUUUAAGCAGAAGGGCUUACAUGAGGAUCACCCAUGUAACAUUUCAU | 17.3 nM | 85.4 nM | – | –
AUCAGCUCGUCAGGAUAUACGUCACUGCGUCAGCAGUGUGGUAAGAUCACAUGAGGAUCACCCAUGUAGAAGGGACGAGCUGAC | 14.2 nM | 306 nM | – | –
AAAAUGCAAGGAUAUACAUGAGGAUCACCCAUGUAGAAGGAAGCGAGGGUUUCCUGCUGUAGAAGGUGCUACAG | 23 nM | 20.5 nM | – | –
CAGCCCUGAGGAUAUCCCUACUUGUACAUGAGGAUCACCCAUGUUCUCCUCUGGGCUUCGGGAGAAGGCAGGUCUC | 14.6 nM | 16.8 nM | – | –
GGAUAGGACAGAGGAUAUACGUGCUAGAGAUACUAGCAAAAUUUCCUCACAUGAGGAUCACCCAUGUAGAAGGCUGUCAUAUCG | 14.8 nM | 306 nM | – | –
GGUCGUCACAUGAACAUGAGGAUCACCCAUGUAAAUUCUCAUGAGGAUAUGGAUCCUAAUUGGAUCCAGAAGGCAUGGACGACC | – | – | 1090 nM | 333 nM
UGGGAGCGAUAGAAGGCCGGGUUUCACAUGAGGAUCACCCAUGUGCGGGCCCUCUGUUGAAGGCUGGAGGAUAUAUCGUGCGGA | 14.5 nM | 7.39 nM | – | –
UCUUGACAUGAGGAUCACCCAUGUCAGGAUAUAGUAGGACAAAUAAAUAAAAGUUCUACUAGAAGGGACGUGGG | 20.4 nM | 26.7 nM | – | –
GAAGGCUGGUAGAAGGAUCCUCACAUGAGGAUCACCCAUGUAACAGCGGAUAGGAUAUACCGUCUUUCAUGUUGGUCUCCCUAA | – | – | 461 nM | 46.5 nM
UUAUAUAGUGUGAGGAUAUGCUGGUCCUUGGAUCAGCAGAAGGCACAUGAGGAUCACCCAUGUAGUUAAAUUUA | 34.4 nM | 134 nM | – | –
GGAUAGUGAGGAUAUCGAUGUUAGGAGGAGGAGGUAGGAGGCGAGAAGGCACAUGAGGAUCACCCAUGUAUGGU | 31.8 nM | 29.4 nM | – | –
GGUGGACAUGAGGAUCACCCAUGUGAGGAUAUCGGCUGGCUAGCGGCGGAUGGCUUCUCGAGAAGGCGCAUUGU | 86.4 nM | 75 nM | – | –

Sequence | apparent Kd [1] | apparent Kd [2] | apparent Kd [3] | apparent Kd [4]
GGACAUAAAGUCAGGAUAUUAAGGCGACCACGCGAUGAGAAGGGACAUGAGGAUCACCCAUGUGAUUCGCAUCA | 115 nM | 101 nM | – | –
CCAGAGAUAUGAGGAUAUCGAGUGGAAUACACUCGAGAAGGCAUGUGAAUACAUGAGGAUCACCCAUGUGAUCAAUACUCUGGA | – | – | 171 nM | 32.6 nM
CGAGAGGCAGGAUAUAGUAUUUGCGACAUGAGGAUCACCCAUGUAUAUACAGUCGCUCCGUUAGAAGGGCCAUUUC | 22.8 nM | 33.2 nM | – | –
GUACUUGUGCAGAAGGGCAUUGAAUUAGGUUUUUAGGUUGAUCAGAAAUGCAGGAUAUGUUAAACAUGAGGAUCACCCAUGUAC | – | – | 66.3 nM | 13.7 nM
AACAGUACAGGAUAUACAUGAGGAUCACCCAUGUGAGAAUUAAGUGGCGUACCACAUAGUAGAAGGGUACUGGA | 71 nM | 156 nM | – | –
AUAAAACAUGAGGAUCACCCAUGUAGAAACAUGGGAGGAUAUACAAAGACGAAAGUCAAAGUAGAAGGCCUAAAAG | – | – | 462 nM | 311 nM
UGUCGGAGCAGAGGAUAUUACAUGAGGAUCACCCAUGUAUGAACCAAUAGCUGAAAACAGCAAUGUAAGAAGGCUGCUCCGACA | 11.5 nM | 176 nM | – | –
CAGCGAAAGUAGAAGGCAGUACUGUUACAGUACUGAGGAUAUACAUGAGGAUCACCCAUGUAAUAAAGCUGGAAAUAUAUAAUU | 6.41 nM | 7.33 nM | – | –
GGUUGGCGAGGAUAUACAUGAGGAUCACCCAUGUGGUCCUGCGGUGGUGUCGCCCUUUGUAGAAGGCGCGGGUC | 59.1 nM | 56.6 nM | – | –
AUUUUUUAUGUAGGAUAUGCUUGUGGUAAGAUAGCAGAAGGACAUGAGGAUCACCCAUGUUAAUGAUAGAGAUUUUAGGUUGGU | 42.6 nM | 69.2 nM | – | –
CUAAAUCAUGUAGGAUAUGCAUGGCGAAGCUACGCAGAAGGACAUGAGGAUCACCCAUGUCUCUCCGUCUGGGUACAGACGGAG | 18.9 nM | 120 nM | – | –
GUAUAUAGUGUGAGGAUAUGCUGGUCCUUGGAUCAGCAGAAGGCACAUGAGGAUCACCCAUGUAGUUUAUUAUG | 19.7 nM | 78 nM | – | –
GUCAGCUCGUGAGGAUAUACAACACUGUUUCGGCAGUGUAUUAAGAUCACAUGAGGAUCACCCAUGUAGAAGGCACGAGCUGAU | 13.7 nM | 262 nM | – | –
AAUAGGGUCGUAAUAGCUAGCACAUGAGGAUCACCCAUGUACAGAAGGCGAGCCAAGGCGGCAAUCGAGGAUAUGUAGCAGGGU | 19.5 nM | 29.9 nM | – | –
UAGUCGGUAGAUAAUAAUGAUUACAUGAGGAUCACCCAUGUAUAGGAUAUCGUCAGGAAUACUGACGAGAAGGAUACAUCCGAC | 18 nM | 26.5 nM | – | –
GUAGCAUACAGAGGAUAUUCAAAACCGGAAACGGACAUGAGGAUCACCCAUGUGGCGAAAGCCAGGGAGAAGGCUGAAUGCUAC | – | – | 32.8 nM | 14.8 nM
CCAGCGUAUGUGAGGAUAUGCUGGUCCUUGGAUCAGCAGAAGGCACAUGAGGAUCACCCAUGUGGUGUCGUUGG | 303 nM | 37 nM | – | –
CUUCGUGAUGCAGGAUAUGUUUGCUUUUUGCGCACAGAAGGGCAUCACAUGAGGAUCACCCAUGUGAGUAGAAAACCGUGGAAA | 14.1 nM | 79.3 nM | – | –
AAAACGAUGUGAGGAUAUCACCGCUGUGACGGCUGAGAAGGCACAUGAGGAUCACCCAUGUGCAGGCGUGUGUGGGUAAUCCAA | 186 nM | 139 nM | – | –

Sequence | apparent Kd [1] | apparent Kd [2] | apparent Kd [3] | apparent Kd [4]
ACAUGAUAUGUAGGAUAUCACAUUAAUUGAUUAAUAUUUGAAUAUAGGAUUUGAGAAGGACAUUUACAUGAGGAUCACCCAUGU | 20.1 nM | 14.4 nM | – | –
CUCGGACAUGAGGAUCACCCAUGUGAGGAUAUGGUGCUAUCGUCAUUAGACGAUUGCGUUAGAAGGCACAAAUG | 41.5 nM | 54.6 nM | – | –
AGACAUACUCAAGGAUAUCGUCGUACAUGAGGAUCACCCAUGUCGCACUUCUAAAGAGAAGUUGGCGAGAAGGUGAGGUUCGUU | – | – | 18.8 nM | 7.76 nM
CUGUUAUAGGUCCAUUUUAACAACAUGAGGAUCACCCAUGUGCAGGAUAUCGUGUUAAUUUUCAUCGAGAAGGGCAUAGUCACG | 27.2 nM | 58.4 nM | – | –
UGAGCUUGUGUGAGGAUAUGAGUUCGGAAAUGAGCUUAGAAGGCACAUGAGGAUCACCCAUGUAAGCGAGUUCG | 72.2 nM | 74.7 nM | – | –
CCGCCCUGAGGAUAUCCACCCUCAUACAUGAGGAUCACCCAUGUUCACCCUUGGGUUCCCGGAGAAGGCAGCCUUC | 566 nM | 548 nM | – | –
CGUGCGUAUGUGAGGAUAUGCUGGUCCUUGGAUCGGCAGAAGGCACAUGAGGAUCACCCAUGUGGUGUCGUACC | 187 nM | 35.9 nM | – | –
GUGUACGGAGGAUAUAUAUGGGCAGCAUACGCUGCAGCUUCACAUGAGGAUCACCCAUGUAGAAGGCUGUACAC | 25 nM | 200 nM | – | –
AAAAGUAGAGGAUAUACAUGAGGAUCACCCAUGUAGAAAGGAAGUGUAUAUAUGGCAUGUAGAAGGCUACAUGA | 32.1 nM | 34.4 nM | – | –
CGUCUAUGCCAGAAGGCAUGUCAAAAGACAUGAGGAUCACCCAUGUAAAUGAGGAUAUGGCAUAGACGAAAAGUGCGAAAGCAC | – | – | 136 nM | 13.6 nM
UGUGCGUAUGUGAGGAUAUGCUGGUCCUUGGAUCGGCAGAAGGCACAUGAGGAUCACCCAUGUGGUGUCGUACU | 483 nM | 26.6 nM | – | –
UACAUGAGGAUCACCCAUGUUUUGUCGUGUAUGGUAUUUAUCUAGGAUAUCAAUUGUUUUAUUUAUGAGAAGGAGAAUAUUAAU | 39.3 nM | 35.8 nM | – | –
UCCUCGGUACGAGGAUAUUCACGACGGUGUUCGGAAGAAGGCGUACAUGAGGAUCACCCAUGUCCGUCGAAAGGACUAACCGGG | 49 nM | 68.5 nM | – | –
ACAUGUUAUGUAGGAUAUUAUACACAUGAGGAUCACCCAUGUAACCGGAGGCUUUACUAUGAGUAUGAGAAGGGUAUGAACAUG | 138 nM | 145 nM | – | –
UCGGCGCGAGGAUAUACGUUUGCUUUUUGGGAUCGUUGCGUACAUGAGGAUCACCCAUGUAGAAGGCGCGCCGC | 17.6 nM | 73.8 nM | – | –
UUUGUUGUUGUGAGGAUAUCGUAGUUAUUUUGAAACGAGAAGGCACAUGAGGAUCACCCAUGUUUGUUGAUGGU | 30.7 nM | 127 nM | – | –
AGUGUCAUCGAGAAGGCCUUAGGAACAUGAGGAUCACCCAUGUAACAUGGGAGGAUAUCGAUGAUACAGCUACGUUUCGUAGCA | – | – | 6.51 nM | 4.85 nM
UAUGAAUGAGGAUAUGCAUAGUAGACUCCUCAUUUCUUCGGACAUGAGGAUCACCCAUGUAGAAGGCGUUGCGU | 33.1 nM | 58 nM | – | –
